Experimental data reported in ChEMBL document CHEMBL4020727, “Synthesis and biological evaluation of largazole zinc-binding group analogs” (Bioorg Med Chem, 2017).
Active and inactive are the calls of the source. The calls are words filed in the database; no cut-off is given here.

Assays:
[1] = biological target: T1, Histone deacetylase 8 (Homo sapiens) (UniProt Q9BY41); test: Inhibition of full length C-terminal His-tagged human HDAC8 expressed in baculovirus infected Sf9 insect cells using BPS HDAC class 2a substrate at 10 uM after 30 mins by fluorescence assay relative to control
T1 sequence (whole entry): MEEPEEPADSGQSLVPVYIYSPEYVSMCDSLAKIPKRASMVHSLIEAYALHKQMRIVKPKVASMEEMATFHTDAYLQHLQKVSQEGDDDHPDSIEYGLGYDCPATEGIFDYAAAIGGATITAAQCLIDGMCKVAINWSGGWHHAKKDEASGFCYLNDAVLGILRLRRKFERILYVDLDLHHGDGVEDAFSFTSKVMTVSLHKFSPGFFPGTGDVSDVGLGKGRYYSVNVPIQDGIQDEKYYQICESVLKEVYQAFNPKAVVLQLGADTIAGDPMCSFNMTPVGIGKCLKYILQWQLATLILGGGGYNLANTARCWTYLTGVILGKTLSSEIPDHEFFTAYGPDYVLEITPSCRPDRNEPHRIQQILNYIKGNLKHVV
Method in brief: (§1)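 Run by a contract lab. Compound incubated with HDAC enzyme, substrate, bovine serum albumin and HDAC buffer in duplicate for 30 min at 37 °C. Quenched with HDAC developer, 15 min at room temperature, fluorescence read at ex 360/em 460 nm. Activity taken as (F−Fb)/(Ft−Fb) against blank and solvent control wells; IC50 from curve fitting.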

[2] = biological target: T2, Polyamine deacetylase HDAC10 (Homo sapiens) (UniProt Q969S8); test: Inhibition of N-terminal GST-tagged/C-terminal His-tagged human HDAC10 (1 to 481 residues) expressed in baculovirus infected Sf9 insect cells using BPS HDAC substrate 3 at 10 uM after 30 mins by fluorescence assay relative to control; method in brief: as §1
T2 sequence (whole entry): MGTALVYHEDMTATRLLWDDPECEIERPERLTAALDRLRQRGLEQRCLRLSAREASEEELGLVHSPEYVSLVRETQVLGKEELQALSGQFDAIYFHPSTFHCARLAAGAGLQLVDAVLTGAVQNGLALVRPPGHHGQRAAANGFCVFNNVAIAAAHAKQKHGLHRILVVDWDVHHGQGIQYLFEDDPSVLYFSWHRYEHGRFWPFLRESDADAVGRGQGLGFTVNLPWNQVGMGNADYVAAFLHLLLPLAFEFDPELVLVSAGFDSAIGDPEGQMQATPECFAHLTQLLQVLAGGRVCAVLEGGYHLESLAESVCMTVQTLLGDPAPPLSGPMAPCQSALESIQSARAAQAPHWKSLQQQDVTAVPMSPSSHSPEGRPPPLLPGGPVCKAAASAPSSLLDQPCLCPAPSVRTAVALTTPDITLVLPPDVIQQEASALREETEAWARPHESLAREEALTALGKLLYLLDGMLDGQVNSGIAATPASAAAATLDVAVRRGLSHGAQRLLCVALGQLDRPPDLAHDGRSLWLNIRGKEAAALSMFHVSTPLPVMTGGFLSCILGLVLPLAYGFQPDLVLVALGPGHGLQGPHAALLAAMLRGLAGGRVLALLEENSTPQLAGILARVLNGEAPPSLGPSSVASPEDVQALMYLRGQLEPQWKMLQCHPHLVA

[3] = biological target: Histone deacetylase 5 (Homo sapiens) (UniProt Q9UQL6); test: Inhibition of full length N-terminal GST-tagged human HDAC5 expressed in baculovirus infected Sf9 insect cells using BPS HDAC class 2a substrate at 10 uM after 30 mins by fluorescence assay relative to control; method in brief: as §1
Histone deacetylase 2 = Histone deacetylase 2 (Homo sapiens, UniProt Q92769); test: Inhibition of full length C-terminal FLAG-tagged human HDAC2 expressed in baculovirus infected Sf9 insect cells using BPS HDAC substrate 3 at 10 uM after 30 mins by fluorescence assay relative to control; method in brief: as §1
HCT-116 [4] = test: Cytotoxicity against human HCT116 cells assessed as change in cell viability at 10 uM after 48 hrs by MTT assay; format: functional, cell-based
Method in brief: (§2)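 Cells grown in DMEM with 10% FBS, 37 °C, 5% CO2; 1 × 10^4 cells per well plated and left 24 h, then exposed to a range of compound concentrations or vehicle (1% EtOH) for 48 h. Viability read by MTT.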

MDA-MB-231 [5] = test: Cytotoxicity against human MDA-MB-231 cells assessed as change in cell viability at 10 uM after 48 hrs by MTT assay; format: functional, cell-based; method in brief: as §2
Histone deacetylase 1 = Histone deacetylase 1 (Homo sapiens, UniProt Q13547); test: Inhibition of recombinant full length C-terminal His/FLAG-tagged human HDAC1 expressed in baculovirus infected Sf9 insect cells using BPS HDAC substrate 3 at 10 uM after 30 mins by fluorescence assay relative to control; method in brief: as §1
[6] = biological target: Histone deacetylase 3/Nuclear receptor corepressor 2 (HDAC3/NCoR2) (Homo sapiens) (UniProt O15379+Q9Y618); test: Inhibition of full length human C-terminal His-tagged HDAC3/N-terminal GST-tagged NCOR2 (395 to 489 residues) expressed in baculovirus infected Sf9 insect cells using BPS HDAC substrate 3 at 10 uM after 30 mins by fluorescence assay relative to control; method in brief: as §1
[7] = biological target: T3, Protein deacetylase HDAC6 (Homo sapiens) (UniProt Q9UBN7); test: Inhibition of full length N-terminal GST-tagged human HDAC6 expressed in baculovirus infected Sf9 insect cells using HDAC substrate 3 after at 10 uM 30 mins by fluorescence assay relative to control; method in brief: as §1
T3 sequence (whole entry): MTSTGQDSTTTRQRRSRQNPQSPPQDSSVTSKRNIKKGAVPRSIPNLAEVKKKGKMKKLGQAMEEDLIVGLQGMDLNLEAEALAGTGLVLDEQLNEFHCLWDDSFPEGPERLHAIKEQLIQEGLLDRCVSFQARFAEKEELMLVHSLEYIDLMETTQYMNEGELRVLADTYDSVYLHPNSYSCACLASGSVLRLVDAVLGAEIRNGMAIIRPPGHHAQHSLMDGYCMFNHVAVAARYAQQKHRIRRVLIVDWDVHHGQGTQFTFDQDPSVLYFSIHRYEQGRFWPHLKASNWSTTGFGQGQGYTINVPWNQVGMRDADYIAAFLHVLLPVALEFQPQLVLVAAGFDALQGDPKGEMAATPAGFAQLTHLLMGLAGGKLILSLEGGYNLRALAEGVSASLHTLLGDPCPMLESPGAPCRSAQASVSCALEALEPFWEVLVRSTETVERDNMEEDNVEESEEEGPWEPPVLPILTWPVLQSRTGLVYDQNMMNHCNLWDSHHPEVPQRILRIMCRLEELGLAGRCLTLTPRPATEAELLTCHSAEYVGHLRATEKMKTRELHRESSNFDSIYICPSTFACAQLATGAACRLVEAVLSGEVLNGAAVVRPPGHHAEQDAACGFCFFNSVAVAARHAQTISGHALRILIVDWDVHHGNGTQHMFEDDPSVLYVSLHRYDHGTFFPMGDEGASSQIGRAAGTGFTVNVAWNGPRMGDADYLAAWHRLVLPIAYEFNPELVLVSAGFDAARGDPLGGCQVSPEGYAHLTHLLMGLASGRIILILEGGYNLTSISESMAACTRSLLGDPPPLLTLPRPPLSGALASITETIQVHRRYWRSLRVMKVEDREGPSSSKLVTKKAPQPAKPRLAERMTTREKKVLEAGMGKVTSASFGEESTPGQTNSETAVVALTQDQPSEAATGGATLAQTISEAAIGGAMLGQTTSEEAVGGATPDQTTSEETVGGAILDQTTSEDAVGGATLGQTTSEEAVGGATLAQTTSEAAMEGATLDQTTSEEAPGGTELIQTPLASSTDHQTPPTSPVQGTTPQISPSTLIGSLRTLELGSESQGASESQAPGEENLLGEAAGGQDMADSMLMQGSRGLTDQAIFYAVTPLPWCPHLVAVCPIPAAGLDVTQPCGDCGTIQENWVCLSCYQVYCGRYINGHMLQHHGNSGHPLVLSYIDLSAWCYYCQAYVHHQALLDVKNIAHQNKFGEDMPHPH

[8] = biological target: Histone deacetylase 5 (Homo sapiens) (UniProt Q9UQL6); test: Inhibition of full length N-terminal GST-tagged human HDAC5 expressed in baculovirus infected Sf9 insect cells using BPS HDAC class 2a substrate at 1 uM after 30 mins by fluorescence assay relative to control
Method in brief: (§3)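 Run by a contract lab. Compound incubated with HDAC enzyme, HDAC substrate, BSA and HDAC buffer, in duplicate, at 37 °C for 30 min. Quenched with HDAC developer, then 15 min at room temperature. Fluorescence read at ex 360/em 460 nm. Percent activity = (F−Fb)/(Ft−Fb), using blank and solvent-control wells. IC50 from curve fitting.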

[9] = biological target: T4, Polyamine deacetylase HDAC10 (Homo sapiens, UniProt Q969S8); test: Inhibition of N-terminal GST-tagged/C-terminal His-tagged human HDAC10 (1 to 481 residues) expressed in baculovirus infected Sf9 insect cells using BPS HDAC substrate 3 after 30 mins by fluorescence assay; method in brief: as §3
T4 sequence (Q969S8 whole entry): T2 sequence (whole entry)

MDA-MB-231 [10] = test: Cytotoxicity against human MDA-MB-231 cells assessed as reduction in cell viability after 48 hrs by MTT assay; format: functional, cell-based; settings: MDA-MB-231, 48 h; method in brief: as §2
Homo sapiens [11] = species: Homo sapiens; test: Inhibition of class 1 HDAC in human MDA-MB-231 cells assessed as hyperacetylation of histone H3 (Lys9/14) measured at 8 hrs post treatment by immunoblot analysis; format: cell-based
Method in brief: (§4)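 Cells in DMEM/10% FBS; 4 × 10^5 cells seeded in 60-mm dishes overnight, then treated for 8 h with 0–10 μM (final) compound or vehicle (1% EtOH). Whole-cell lysates loaded at equal protein (BCA), run on SDS-PAGE, blotted to PVDF and probed with anti-acetyl histone H3 (Lys9/14); β-actin also probed. Chemiluminescent detection.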

HCT-116 [12] = test: Cytotoxicity against human HCT116 cells assessed as reduction in cell viability after 48 hrs by MTT assay; format: functional, cell-based; settings: HCT-116, 48 h; method in brief: as §2
Homo sapiens [13] = species: Homo sapiens; test: Inhibition of class 1 HDAC in human HCT116 cells assessed as hyperacetylation of histone H3 (Lys9/14) measured at 8 hrs post treatment by immunoblot analysis; format: cell-based; method in brief: as §4
[14] = biological target: Histone deacetylase 3/Nuclear receptor corepressor 2 (HDAC3/NCoR2) (Homo sapiens, UniProt O15379); test: Inhibition of full length human C-terminal His-tagged HDAC3/N-terminal GST-tagged NCOR2 (395 to 489 residues) expressed in baculovirus infected Sf9 insect cells using BPS HDAC substrate 3 after 30 mins by fluorescence assay
Method in brief: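 Run by a contract lab. Compound incubated with HDAC enzyme, substrate, bovine serum albumin and HDAC buffer in duplicate for 30 min at 37 °C. Activity taken as (F−Fb)/(Ft−Fb) against blank and solvent control wells; IC50 from curve fitting.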

Histone deacetylase 1, sequence (Q13547 whole entry, the tested form may be a part): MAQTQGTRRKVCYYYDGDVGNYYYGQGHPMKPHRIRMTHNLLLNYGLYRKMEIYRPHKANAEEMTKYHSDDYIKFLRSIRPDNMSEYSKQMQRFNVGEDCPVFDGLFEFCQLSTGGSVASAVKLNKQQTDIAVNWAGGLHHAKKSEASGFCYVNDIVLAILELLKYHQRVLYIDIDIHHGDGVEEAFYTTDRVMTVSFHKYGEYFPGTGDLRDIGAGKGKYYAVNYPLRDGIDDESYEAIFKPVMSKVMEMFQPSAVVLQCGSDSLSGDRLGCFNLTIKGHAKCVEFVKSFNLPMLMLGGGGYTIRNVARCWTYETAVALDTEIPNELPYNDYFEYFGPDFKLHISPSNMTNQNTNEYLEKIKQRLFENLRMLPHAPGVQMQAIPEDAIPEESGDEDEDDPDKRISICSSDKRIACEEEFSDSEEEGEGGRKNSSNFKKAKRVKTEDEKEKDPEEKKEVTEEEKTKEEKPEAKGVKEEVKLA
Histone deacetylase 2, sequence (Q92769 whole entry): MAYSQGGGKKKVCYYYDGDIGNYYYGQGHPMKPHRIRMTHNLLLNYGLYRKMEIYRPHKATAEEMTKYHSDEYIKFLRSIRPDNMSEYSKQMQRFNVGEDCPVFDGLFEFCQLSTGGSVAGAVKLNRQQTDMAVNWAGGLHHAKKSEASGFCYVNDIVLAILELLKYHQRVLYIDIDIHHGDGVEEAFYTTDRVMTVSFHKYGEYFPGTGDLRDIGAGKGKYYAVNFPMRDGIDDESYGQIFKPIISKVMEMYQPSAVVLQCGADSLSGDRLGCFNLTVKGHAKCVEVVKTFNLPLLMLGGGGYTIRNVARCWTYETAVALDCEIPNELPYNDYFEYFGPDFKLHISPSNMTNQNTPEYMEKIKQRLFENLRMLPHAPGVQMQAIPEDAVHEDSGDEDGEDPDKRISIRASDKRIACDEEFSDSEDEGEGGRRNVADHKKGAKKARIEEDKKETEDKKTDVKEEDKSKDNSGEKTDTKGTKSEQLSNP
Histone deacetylase 5 (Homo sapiens), sequence (Q9UQL6 whole entry): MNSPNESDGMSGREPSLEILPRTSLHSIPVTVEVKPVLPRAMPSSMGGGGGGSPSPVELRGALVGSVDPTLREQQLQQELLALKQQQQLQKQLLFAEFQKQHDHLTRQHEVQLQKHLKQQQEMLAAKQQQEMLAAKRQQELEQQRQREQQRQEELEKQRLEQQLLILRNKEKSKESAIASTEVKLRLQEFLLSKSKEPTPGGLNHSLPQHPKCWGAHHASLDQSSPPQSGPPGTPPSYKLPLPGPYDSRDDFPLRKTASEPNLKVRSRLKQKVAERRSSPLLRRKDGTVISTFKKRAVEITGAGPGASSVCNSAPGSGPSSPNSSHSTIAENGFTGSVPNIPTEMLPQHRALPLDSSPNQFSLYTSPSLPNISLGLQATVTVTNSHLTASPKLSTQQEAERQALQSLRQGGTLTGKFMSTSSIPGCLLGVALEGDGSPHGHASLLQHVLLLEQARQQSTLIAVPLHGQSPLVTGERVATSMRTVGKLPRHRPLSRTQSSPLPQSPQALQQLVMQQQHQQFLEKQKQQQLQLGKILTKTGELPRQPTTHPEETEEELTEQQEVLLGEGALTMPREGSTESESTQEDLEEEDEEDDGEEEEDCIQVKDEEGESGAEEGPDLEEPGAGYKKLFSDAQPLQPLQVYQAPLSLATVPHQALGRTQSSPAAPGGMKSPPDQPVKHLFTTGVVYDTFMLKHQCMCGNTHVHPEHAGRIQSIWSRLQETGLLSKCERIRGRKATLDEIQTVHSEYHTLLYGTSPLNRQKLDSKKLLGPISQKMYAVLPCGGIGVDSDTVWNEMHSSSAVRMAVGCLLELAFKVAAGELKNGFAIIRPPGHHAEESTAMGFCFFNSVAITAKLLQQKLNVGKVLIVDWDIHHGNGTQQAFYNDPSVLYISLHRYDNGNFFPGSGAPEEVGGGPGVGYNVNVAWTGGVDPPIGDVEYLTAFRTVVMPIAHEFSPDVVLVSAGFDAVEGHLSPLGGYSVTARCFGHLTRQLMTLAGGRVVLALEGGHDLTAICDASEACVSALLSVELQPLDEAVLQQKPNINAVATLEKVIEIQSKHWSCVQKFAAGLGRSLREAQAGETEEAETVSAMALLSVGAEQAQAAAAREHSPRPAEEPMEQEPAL
Histone deacetylase 3/Nuclear receptor corepressor 2 (HDAC3/NCoR2), sequence (O15379 whole entry, the tested form may be a part): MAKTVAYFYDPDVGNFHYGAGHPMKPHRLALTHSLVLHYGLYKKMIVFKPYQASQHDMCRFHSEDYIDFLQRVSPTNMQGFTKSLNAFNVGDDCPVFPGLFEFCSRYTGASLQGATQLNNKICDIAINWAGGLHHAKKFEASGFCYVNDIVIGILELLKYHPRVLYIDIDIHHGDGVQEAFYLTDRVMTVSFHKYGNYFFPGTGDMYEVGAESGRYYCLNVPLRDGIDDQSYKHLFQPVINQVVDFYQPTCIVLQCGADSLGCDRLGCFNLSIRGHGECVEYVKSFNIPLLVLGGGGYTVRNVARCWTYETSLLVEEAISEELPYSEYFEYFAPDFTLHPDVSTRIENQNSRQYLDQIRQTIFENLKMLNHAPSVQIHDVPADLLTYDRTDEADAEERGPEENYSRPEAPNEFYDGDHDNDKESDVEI
Histone deacetylase 3/Nuclear receptor corepressor 2 (HDAC3/NCoR2), sequence (Q9Y618 whole entry, further chain, the tested form may be a part): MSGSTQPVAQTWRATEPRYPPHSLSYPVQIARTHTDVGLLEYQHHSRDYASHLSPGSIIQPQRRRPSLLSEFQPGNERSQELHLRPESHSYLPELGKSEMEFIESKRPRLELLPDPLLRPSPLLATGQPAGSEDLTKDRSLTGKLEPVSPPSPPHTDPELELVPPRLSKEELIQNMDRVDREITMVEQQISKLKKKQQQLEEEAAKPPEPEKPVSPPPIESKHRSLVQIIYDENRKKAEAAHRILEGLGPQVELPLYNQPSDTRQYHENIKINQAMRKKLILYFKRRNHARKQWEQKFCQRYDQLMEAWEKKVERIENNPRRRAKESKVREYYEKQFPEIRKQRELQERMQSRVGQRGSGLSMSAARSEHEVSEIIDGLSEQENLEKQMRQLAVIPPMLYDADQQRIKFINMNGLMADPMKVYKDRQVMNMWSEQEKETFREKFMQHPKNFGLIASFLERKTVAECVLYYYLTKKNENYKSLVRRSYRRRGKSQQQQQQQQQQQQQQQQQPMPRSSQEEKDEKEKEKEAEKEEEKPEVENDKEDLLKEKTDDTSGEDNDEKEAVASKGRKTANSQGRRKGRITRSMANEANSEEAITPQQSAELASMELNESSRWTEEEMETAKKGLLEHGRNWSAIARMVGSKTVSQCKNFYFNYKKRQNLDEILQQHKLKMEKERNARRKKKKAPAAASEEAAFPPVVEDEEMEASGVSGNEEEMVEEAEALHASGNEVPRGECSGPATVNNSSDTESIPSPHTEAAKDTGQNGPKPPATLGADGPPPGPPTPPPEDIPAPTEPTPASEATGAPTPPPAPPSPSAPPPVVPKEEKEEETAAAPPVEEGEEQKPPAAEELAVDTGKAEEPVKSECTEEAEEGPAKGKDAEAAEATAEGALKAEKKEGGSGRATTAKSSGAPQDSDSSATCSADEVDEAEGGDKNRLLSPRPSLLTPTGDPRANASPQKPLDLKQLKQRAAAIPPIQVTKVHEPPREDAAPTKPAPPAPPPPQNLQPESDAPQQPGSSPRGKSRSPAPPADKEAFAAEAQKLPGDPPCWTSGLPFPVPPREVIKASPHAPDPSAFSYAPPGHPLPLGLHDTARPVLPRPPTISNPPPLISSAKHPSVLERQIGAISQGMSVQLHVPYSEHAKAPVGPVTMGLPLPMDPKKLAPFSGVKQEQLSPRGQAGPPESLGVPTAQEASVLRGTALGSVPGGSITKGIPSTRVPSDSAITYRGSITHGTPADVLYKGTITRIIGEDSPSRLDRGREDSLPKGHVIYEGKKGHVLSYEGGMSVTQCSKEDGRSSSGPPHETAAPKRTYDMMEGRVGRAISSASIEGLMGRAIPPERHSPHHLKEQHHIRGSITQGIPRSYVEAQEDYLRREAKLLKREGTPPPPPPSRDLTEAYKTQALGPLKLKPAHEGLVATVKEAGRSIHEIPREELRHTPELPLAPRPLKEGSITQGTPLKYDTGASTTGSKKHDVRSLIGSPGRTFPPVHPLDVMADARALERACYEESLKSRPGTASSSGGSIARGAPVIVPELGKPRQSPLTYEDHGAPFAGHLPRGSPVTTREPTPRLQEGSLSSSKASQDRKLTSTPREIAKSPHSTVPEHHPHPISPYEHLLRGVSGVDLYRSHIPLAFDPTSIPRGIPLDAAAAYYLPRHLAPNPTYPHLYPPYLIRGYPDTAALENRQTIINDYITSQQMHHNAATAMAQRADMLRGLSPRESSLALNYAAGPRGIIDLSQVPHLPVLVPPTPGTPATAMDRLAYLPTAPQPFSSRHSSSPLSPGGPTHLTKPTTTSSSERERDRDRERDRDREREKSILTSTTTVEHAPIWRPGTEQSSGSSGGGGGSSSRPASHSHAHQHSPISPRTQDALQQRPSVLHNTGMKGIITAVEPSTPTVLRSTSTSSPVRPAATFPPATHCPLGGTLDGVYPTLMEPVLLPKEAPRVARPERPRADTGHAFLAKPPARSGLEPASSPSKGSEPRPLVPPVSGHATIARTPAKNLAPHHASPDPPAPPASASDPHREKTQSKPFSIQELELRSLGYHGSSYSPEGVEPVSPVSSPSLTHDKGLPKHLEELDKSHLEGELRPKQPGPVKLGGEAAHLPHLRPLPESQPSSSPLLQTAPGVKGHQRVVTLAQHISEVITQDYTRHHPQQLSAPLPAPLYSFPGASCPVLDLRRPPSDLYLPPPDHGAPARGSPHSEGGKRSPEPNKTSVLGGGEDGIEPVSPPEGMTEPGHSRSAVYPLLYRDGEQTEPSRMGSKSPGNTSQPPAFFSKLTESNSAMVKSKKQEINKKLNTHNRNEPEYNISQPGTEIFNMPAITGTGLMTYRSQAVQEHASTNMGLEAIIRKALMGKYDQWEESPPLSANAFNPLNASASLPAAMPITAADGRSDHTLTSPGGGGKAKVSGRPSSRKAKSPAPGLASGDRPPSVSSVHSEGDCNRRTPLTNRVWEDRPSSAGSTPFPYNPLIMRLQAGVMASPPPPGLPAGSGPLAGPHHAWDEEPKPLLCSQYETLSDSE

SMILES	inhibition [1]	inhibition [2]	inhibition [3]	inhibition (Histone deacetylase 2)	Activity (HCT-116 [4])	Activity (MDA-MB-231 [5])	inhibition (Histone deacetylase 1)	inhibition [6]	inhibition [7]	inhibition [8]	IC50 [9]	IC50 (MDA-MB-231 [10])	inhibition (Homo sapiens [11])	IC50 (HCT-116 [12])	inhibition (Homo sapiens [13])	IC50 [14]
CC(=O)CC(=O)NC/C=C/[C@@H]1CC(=O)NCc2nc(cs2)C2=N[C@@](C)(CS2)C(=O)N[C@@H](C(C)C)C(=O)O1	< 15%	< 15%	< 15%	< 15%	inactive	inactive	< 15%	< 15%	22%							
CC(C)[C@@H]1NC(=O)[C@]2(C)CSC(=N2)c2csc(n2)CNC(=O)C[C@@H](/C=C/CCN)OC1=O	< 15%	< 15%	< 15%	< 15%	inactive	inactive	< 15%	< 15%	< 15%							
CC(C)[C@@H]1NC(=O)[C@]2(C)CSC(=N2)c2csc(n2)CNC(=O)C[C@@H](/C=C/CCS)OC1=O										< 15%	0.5 nM					
CCCCCCCC(=O)SCC/C=C/[C@@H]1CC(=O)NCc2nc(cs2)C2=N[C@@](C)(CS2)C(=O)N[C@@H](C(C)C)C(=O)O1 [LARGAZOLE]												1.6 nM	Dose-dependent effect	20 nM	Dose-dependent effect	
CCC(=O)CC/C=C/[C@@H]1CC(=O)NCc2nc(cs2)C2=N[C@@](C)(CS2)C(=O)N[C@@H](C(C)C)C(=O)O1	< 15%	49%	< 15%	24%	inactive	inactive	30%		< 15%							8000 nM
CCC/C=C/[C@@H]1CC(=O)NCc2nc(cs2)C2=N[C@@](C)(CS2)C(=O)N[C@@H](C(C)C)C(=O)O1	24%	< 15%	< 15%	< 15%	inactive	inactive	< 15%	< 15%	< 15%							
CC(C)[C@@H]1NC(=O)[C@]2(C)CSC(=N2)c2csc(n2)CNC(=O)C[C@@H](/C=C/CCC(=O)O)OC1=O	20%	19%	< 15%	< 15%	inactive	inactive	< 15%	< 15%	17%							
